The record followed here is ChEMBL document CHEMBL1125450, “Synthesis and in vitro characterization of novel amino terminally modified oxotremorine derivatives for brain muscarinic receptors” (J Med Chem, 1992).

The target in experiment [1] is T1, Muscarinic acetylcholine receptor M2 (Rattus norvegicus, UniProt P10980).
T1 sequence (P10980 whole entry): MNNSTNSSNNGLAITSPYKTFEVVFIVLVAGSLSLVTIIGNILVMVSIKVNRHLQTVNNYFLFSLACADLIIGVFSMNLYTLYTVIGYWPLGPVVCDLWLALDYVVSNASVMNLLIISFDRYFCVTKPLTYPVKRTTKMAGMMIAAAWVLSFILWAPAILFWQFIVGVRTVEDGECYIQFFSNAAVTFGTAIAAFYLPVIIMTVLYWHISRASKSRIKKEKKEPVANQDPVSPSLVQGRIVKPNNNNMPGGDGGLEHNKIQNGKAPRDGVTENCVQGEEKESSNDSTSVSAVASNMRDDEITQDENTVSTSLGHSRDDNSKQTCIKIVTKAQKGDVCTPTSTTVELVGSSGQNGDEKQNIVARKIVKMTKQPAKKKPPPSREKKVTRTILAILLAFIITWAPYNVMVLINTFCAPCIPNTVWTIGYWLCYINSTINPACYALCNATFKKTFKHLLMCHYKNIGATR
Description: Compound was evaluated for its binding affinity towards Muscarinic acetylcholine receptor M2 in rat brainstem. Format: tissue-based, Brain. Put shortly: (§1)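 Rat pons-medulla homogenised 1:200 w/v in 50 mM sodium phosphate, pH 7.4; 0.5 mg tissue with 0.2 nM [3H]QNB and varying unlabeled ligand, 75 min at 25 °C. IC50 corrected to Ki by Cheng-Prusoff.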

In experiment [2] the target is T2, Muscarinic acetylcholine receptor M1 (Rattus norvegicus, UniProt P08482).
T2 sequence (P08482 whole entry): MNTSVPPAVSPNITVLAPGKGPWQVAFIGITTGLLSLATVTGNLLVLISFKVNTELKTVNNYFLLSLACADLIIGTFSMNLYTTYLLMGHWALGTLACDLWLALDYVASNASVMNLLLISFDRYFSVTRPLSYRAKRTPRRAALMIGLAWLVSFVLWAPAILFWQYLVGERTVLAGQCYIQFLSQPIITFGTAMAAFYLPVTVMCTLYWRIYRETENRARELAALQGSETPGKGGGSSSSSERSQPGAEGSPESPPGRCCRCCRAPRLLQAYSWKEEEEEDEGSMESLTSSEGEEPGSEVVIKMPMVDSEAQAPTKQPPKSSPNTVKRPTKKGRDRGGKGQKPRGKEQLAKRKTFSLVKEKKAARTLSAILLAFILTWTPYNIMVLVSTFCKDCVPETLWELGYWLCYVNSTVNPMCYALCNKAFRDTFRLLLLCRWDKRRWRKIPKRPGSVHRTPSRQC
The experiment can be described thus: Compound was evaluated for its binding affinity towards Muscarinic acetylcholine receptor M1 in rat cortex. Put shortly:
(§2)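 Rat fronto-parietal cortex homogenised 1:200 w/v in 50 mM Na-K phosphate, pH 7.4; 0.5 mg tissue competed against [3H]pirenzepine (6 nM) for 1 h at 25 °C, filtered on polyethylenimine-treated GF/B. Nonspecific binding with 10 µM atropine. IC50 converted to Ki by Cheng-Prusoff.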

The target in experiment [3] is T2, Muscarinic acetylcholine receptor M1. Description: Compound was evaluated for its binding affinity towards M1 receptor in rat cortex.
The target of experiment [4] is T1, Muscarinic acetylcholine receptor M2. Description: Compound was evaluated for its binding affinity towards M2 receptor in rat brainstem. Format: tissue-based, Brain.
Experiment [5] shares this target. The experiment can be described thus: Compound was evaluated for its binding affinity towards muscarinic acetylcholine receptor M2 in rat brainstem. Format: tissue-based, Brain. Put shortly: as §1
Experiment [6] addresses T3, Muscarinic acetylcholine receptor M1 (Rattus norvegicus) (UniProt P08482).
T3 sequence (whole entry): T2 sequence (P08482 whole entry)
The experiment can be described thus: Intrinsic activity against Muscarinic acetylcholine receptor M1 in rat cortex (activity expressed as % response of that produced by carbachol). Format: functional. An outline of the steps:
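Dissociated male Sprague-Dawley rat cortex, rejuvenated in oxygenated Krebs-Henseleit (final step with 10 mM Li+), labeled 60 min at 37 °C with [3H]inositol. Compound at 1 mM added for 60 min under 95% O2/5% CO2; [3H]inositol 1-phosphate isolated on Dowex. Response scaled to 1 mM carbachol PI hydrolysis (100%).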

The target of experiment [7] is T2, Muscarinic acetylcholine receptor M1. Description: Compound was evaluated for its binding affinity towards muscarinic acetylcholine receptor in rat cortex. Put shortly: as §2
The target of experiment [8] is T4, Muscarinic acetylcholine receptor M2 (Rattus norvegicus) (UniProt P10980).
T4 sequence (whole entry): T1 sequence (P10980 whole entry)
The experiment can be described thus: Intrinsic activity against muscarinic acetylcholine receptor M2 in rat striatum (activity expressed as % response of that produced by carbachol). Format: functional, tissue-based. An outline of the steps:
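Dissociated rat striatum prelabeled 45 min at 37 °C with [3H]adenine, then 30 min with 1.5 mM IBMX before 10 µM forskolin plus 100 µM compound for 10 min; stopped with TCA, [3H]cAMP by ion-exchange columns. Inhibition of cAMP scaled to that of 100 µM carbachol (100%).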

Turning to `CN(C)CC#CCN1CCCC1=O`, the results for the inhibitory constant (Ki) in experiment [1] and in experiment [2] were 0.926 µM and 15.9 µM, respectively.

With `CN1CCC[C@H]1CC#CCN1CCCC1=O`, the inhibition constant Ki in experiment [3] is 10.5 µM; in experiment [4] it was 10.8 µM.

Consider `O=C1CCCN1CC#CC[C@H]1CCCCN1`, for which the results for the inhibition constant (Ki) in experiment [3] and in experiment [4] were 3.03 µM and 0.636 µM, respectively.

Regarding `CN1CCCC[C@@H]1CC#CCN1CCCC1=O`, the values for the Ki in experiment [3] and in experiment [4] were 1.2 µM and 3.66 µM, respectively.

Consider `O=C1CCCN1CC#CCN1CCCC1` [OXOTREMORINE], for which the values for the Ki in experiment [5] and in experiment [7] were 0.084 µM and 0.196 µM, respectively. The compound further gave a Response in experiment [6] of 13.7%.

Regarding `O=C1CCCN1CC#CCN1CCC1`, the figures for the Response in experiment [8] and in experiment [6] were 105% and 46.2%, respectively. The inhibition constant (Ki) amounted to 0.0274 µM in experiment [5] and 2.25 µM in experiment [7].

Turning to `CN1CCCC[C@H]1CC#CCN1CCCC1=O`, the inhibition constant Ki in experiment [3] stood at 5.38 µM; in experiment [4], 7.06 µM.

Regarding `CNCC#CCN1CCCC1=O`, the Response in experiment [8] was found to be 36.3%; in experiment [6], 5.7%. For the same compound, the values for the Ki in experiment [5] and in experiment [7] were 38.1 µM and 65.5 µM, respectively.

For the compound `O=C1CCCN1CC#CC[C@H]1CCCN1`, the results for the inhibitory constant (Ki) in experiment [3] and in experiment [4] were 3.07 µM and 2.46 µM, respectively.

On to `CN1CCC[C@@H]1CC#CCN1CCCC1=O`, for which the Ki in experiment [3] stood at 5.46 µM; in experiment [4], 5.86 µM.

Regarding `CCN(C)CC#CCN1CCCC1=O`, the Response in experiment [8] was found to be 91.6%; in experiment [6] it was 2.75%. Besides, the Ki in experiment [5] is 0.813 µM; in experiment [7] it was 2.69 µM.

In the case of `O=C1CCCN1CC#CC[C@@H]1CCCCN1`, the Ki in experiment [3] is 27.6 µM; in experiment [4] it was 15.8 µM.

With `O=C1CCCN1CC#CC[C@@H]1CCCN1`, the inhibitory constant (Ki) in experiment [3] worked out at 40.5 µM; in experiment [4] it was 5.64 µM.
